Calls of active or inactive are those of the source. The rule behind the calls is not given here.

In ChEMBL document CHEMBL4359895, “Discovery and biological evaluation of darolutamide derivatives as inhibitors and down-regulators of wild-type AR and the mutants” (Eur J Med Chem, 2019) one finds inhibition, Activity and Cmax data, which are given here for two compounds.

Data set [1] deals with LNCaP. Put plainly: Inhibition of AR protein expression in human LNCAP cells at 5 to 20 uM incubated for 24 hrs by Western blot analysis. In kind it is functional, cell-based. In a few lines: (§1)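 LNCaP, VCaP and 22Rv1 cells grown in medium with 10% (v/v) FBS. Treated with compounds or DMSO for 24 h. AR-full and AR splice-variant protein then assessed by western blot.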
In general terms: In western blotting, separated proteins are transferred to a membrane and probed.

In data set [2] the test system is LNCaP. The experiment in a line: Inhibition of AR splice variant 7 mutant expression in human LNCAP cells at 5 to 20 uM incubated for 24 hrs by Western blot analysis analysis. It counts as functional, cell-based. The method, boiled down:
as §1

For data set [3], the system named is VCaP. The experiment in a line: Inhibition of AR mRNA level in human VCaP cells at 10 to 30 uM incubated for 24 hrs by qRT-PCR analysis. It counts as functional, cell-based. In a few lines: (§2)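 LNCaP, VCaP and 22Rv1 cells treated with DMSO or compounds for 24 h. AR-full and AR-V7 mRNA measured by qRT-PCR and normalised to GAPDH. Mean ± SD, n = 3, compared with DMSO by two-tailed t test.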
(In general: Real-time PCR tracks product formation cycle by cycle.)

Data set [4] deals with LNCaP. The experiment in a line: Inhibition of AR splice variant 7 mutant gene expression in human LNCAP cells at 5 to 20 uM incubated for 24 hrs by qRT-PCR analysis. In kind it is functional, cell-based. The method, boiled down: as §2
Data set [5] relates to VCaP. Put plainly: Inhibition of AR splice variant 7 mutant gene expression in human VCaP cells at 10 to 30 uM incubated for 24 hrs by qRT-PCR analysis. It counts as functional, cell-based. The method, boiled down: as §2
Data set [6] deals with LNCaP. The experiment in a line: Induction of androgen receptor splice variant 7 mutant degradation in human LNCAP cells at 30 uM incubated upto 26 hrs in presence of bortezomib/MG132 by Western blot analysis. In kind it is functional, cell-based.
A short description of data set [7]: Plasma concentration in Sprague-Dawley rat 30 mg/kg, po measured up to 24 hrs by LC-MS/MS analysis. It counts as ADME, organism-based. In a few lines:
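Rats dosed orally at 30 mg/kg, compound formulated in 10% DMA / 90% PEG200. Plasma levels followed over time to build concentration-time curves, from which T1/2, Tmax, Cmax and AUC were derived.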

The subject of data set [8] is LNCaP. The experiment in a line: Inhibition of AR protein expression in human LNCAP cells at 5 to 30 uM incubated for 24 hrs by Western blot analysis. In kind it is functional, cell-based. In a few lines:
as §1

Data set [9] has as its system CWR22R. Put plainly: Inhibition of AR splice variant 7 mutant expression in human 22Rv1 cells at 10 to 40 uM incubated for 24 hrs by Western blot analysis analysis. It counts as functional, cell-based. The method, boiled down: as §1
In data set [10] the test system is LNCaP. Put plainly: Inhibition of AR mRNA level in human LNCAP cells at 5 to 30 uM incubated for 24 hrs by qRT-PCR analysis. In kind it is functional, cell-based. The method, boiled down: as §2
For data set [11], the system named is CWR22R. Put plainly: Inhibition of AR mRNA level in human 22Rv1 cells at 10 to 40 uM incubated for 24 hrs by qRT-PCR analysis. It counts as functional, cell-based. The method, boiled down:
as §2

`C[C@@H](Cn1ccc(-c2ccc(C#N)c(Cl)c2)n1)Nc1cccc2ncccc12`: the inhibition result in the data set on LNCaP [1], in the data set with LNCaP [2], in the data set on VCaP [3], in the data set on LNCaP [4] and with VCaP [5] was “Active” in each case.

For the compound `C[C@@H](Cn1ccc(-c2ccc(C#N)c(Cl)c2)n1)Nc1ncnc2nc[nH]c12`, in the data set with LNCaP [6], the outcome was inactive. Moreover, in [7], the highest concentration (Cmax) came to 2650 ng/mL. For the same compound, the inhibition result with LNCaP [8], in the data set on CWR22R [9], with LNCaP [10] and in the data set with CWR22R [11] was “Active” throughout.

In general, Cmax refers to the peak of the concentration-time curve.
